Drawing on ChEMBL document CHEMBL1275282, “Synthesis, characterization, oxidative degradation, antibacterial activity and acetylcholinesterase/butyrylcholinesterase inhibitory effects of some new phosphorus(V) hydrazides” (Eur J Med Chem, 2010), this text covers Km and Vmax for two proteins.

Compound in series [1]: O=C(NP(=O)(NN1CCCCC1)NN1CCCCC1)c1ccccc1
The experiment in a line: (§1) Inhibition of human AChE by double reciprocal Lineweaver-Burke plot assay. In short, it runs like this: (§2)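 Kinetics used the same Ellman read-out, with substrate varied: acetylthiocholine for AChE, butyrylthiocholine for BChE. Rates were taken as OD min-1 with and without inhibitor. Km and Vmax were derived from double-reciprocal Lineweaver-Burk plots of 1/V against 1/[S].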

Compound in series [2]: O=C(NP(=O)(NN1CCOCC1)NN1CCOCC1)c1ccccc1
The description is as §1. Summed up:
as §2

Compound in series [3]: O=P(NN1CCOCC1)(NN1CCOCC1)Oc1ccccc1
The description is as §1. In short, it runs like this:
as §2

Compound in series [4]: O=P(O)(NN1CCCCC1)Oc1ccccc1
The series is described as §1. Summed up: as §2

Compound in series [5]: O=C(NP(=O)(NN1CCCCC1)NN1CCCCC1)c1ccccc1
Nature of the series: (§3) Inhibition of human BChE by double reciprocal Lineweaver-Burke plot assay. Summed up: as §2

Compound in series [6]: O=C(NP(=O)(NN1CCOCC1)NN1CCOCC1)c1ccccc1
The series is described as §3. In short, it runs like this: as §2

Compound in series [7]: O=P(NN1CCOCC1)(NN1CCOCC1)Oc1ccccc1
Described as §3. In short, it runs like this:
as §2

Compound in series [8]: O=P(NN1CCOCC1)(NN1CCOCC1)c1ccccc1
The description is as §3. In short, it runs like this:
as §2

Compound in series [9]: O=P(O)(NN1CCCCC1)Oc1ccccc1
The description is as §3. In short, it runs like this: as §2

B1: Acetylcholinesterase (Homo sapiens), P22303 (protein)
chain: MRPPQCLLHTPSLASPLLLLLLWLLGGGVGAEGREDAELLVTVRGGRLRGIRLKTPGGPVSAFLGIPFAEPPMGPRRFLPPEPKQPWSGVVDATTFQSVCYQYVDTLYPGFEGTEMWNPNRELSEDCLYLNVWTPYPRPTSPTPVLVWIYGGGFYSGASSLDVYDGRFLVQAERTVLVSMNYRVGAFGFLALPGSREAPGNVGLLDQRLALQWVQENVAAFGGDPTSVTLFGESAGAASVGMHLLSPPSRGLFHRAVLQSGAPNGPWATVGMGEARRRATQLAHLVGCPPGGTGGNDTELVACLRTRPAQVLVNHEWHVLPQESVFRFSFVPVVDGDFLSDTPEALINAGDFHGLQVLVGVVKDEGSYFLVYGAPGFSKDNESLISRAEFLAGVRVGVPQVSDLAAEAVVLHYTDWLHPEDPARLREALSDVVGDHNVVCPVAQLAGRLAAQGARVYAYVFEHRASTLSWPLWMGVPHGYEIEFIFGIPLDPSRNYTAEEKIFAQRLMRYWANFARTGDPNEPRDPKAPQWPPYTAGAQQYVSLDLRPLEVRRGLRAQACAFWNRFLPKLLSATDTLDEAERQWKAEFHRWSSYMVHWKNQFDHYSKQDRCSDL
For B1, the Km in series [1] was 45 µM; in [2] it was 49 µM; in series [3], 47 µM; in series [4], 51 µM. Also, the maximal velocity (Vmax) amounted to 40 mM/min in series [1], 55.5 mM/min in series [2], 37 mM/min in series [3] and 11.1 mM/min in series [4].

B2: Cholinesterase (Homo sapiens), P06276 (protein)
chain: MHSKVTIICIRFLFWFLLLCMLIGKSHTEDDIIIATKNGKVRGMNLTVFGGTVTAFLGIPYAQPPLGRLRFKKPQSLTKWSDIWNATKYANSCCQNIDQSFPGFHGSEMWNPNTDLSEDCLYLNVWIPAPKPKNATVLIWIYGGGFQTGTSSLHVYDGKFLARVERVIVVSMNYRVGALGFLALPGNPEAPGNMGLFDQQLALQWVQKNIAAFGGNPKSVTLFGESAGAASVSLHLLSPGSHSLFTRAILQSGSFNAPWAVTSLYEARNRTLNLAKLTGCSRENETEIIKCLRNKDPQEILLNEAFVVPYGTPLSVNFGPTVDGDFLTDMPDILLELGQFKKTQILVGVNKDEGTAFLVYGAPGFSKDNNSIITRKEFQEGLKIFFPGVSEFGKESILFHYTDWVDDQRPENYREALGDVVGDYNFICPALEFTKKFSEWGNNAFFYYFEHRSSKLPWPEWMGVMHGYEIEFVFGLPLERRDNYTKAEEILSRSIVKRWANFAKYGNPNETQNNSTSWPVFKSTEQKYLTLNTESTRIMTKLRAQQCRFWTSFFPKVLEMTGNIDEAEWEWKAGFHRWNNYMMDWKNQFNDYTSKKESCVGL
For B2, the Km came out at 75 µM in [5]; 50 µM in series [6]; 85 µM in series [7]; 67 µM in series [8]; 67 µM in series [9]. The Vmax came to 55.6 mM/min in series [5]; 23.5 mM/min in [6]; 66.4 mM/min in [7]; 71.4 mM/min in series [8]; 27.8 mM/min in [9].
